Assay results taken from the M2OR odorant receptor database.

What was measured:
Conditions in all cases: stereoisomer not certain
[1] = target: T1, OR1G1 (Homo sapiens) (UniProt P47890)
T1 sequence (whole entry): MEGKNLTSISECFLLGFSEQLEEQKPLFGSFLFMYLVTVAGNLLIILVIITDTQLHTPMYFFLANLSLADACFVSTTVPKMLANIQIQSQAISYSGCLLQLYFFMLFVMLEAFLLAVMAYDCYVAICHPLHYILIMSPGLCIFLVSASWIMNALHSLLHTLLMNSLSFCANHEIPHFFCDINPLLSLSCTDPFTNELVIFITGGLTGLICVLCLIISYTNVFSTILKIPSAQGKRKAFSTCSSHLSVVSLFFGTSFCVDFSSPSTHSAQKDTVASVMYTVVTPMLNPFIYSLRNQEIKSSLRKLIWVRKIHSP
How it was run: (§1)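 Assay methods differ from source to source, frequently being transient luciferase assays in mammalian cell lines. For each receptor–molecule pair, the label responsive (active) applies when the original authors judged the measured signal statistically different from baseline, and non-responsive (inactive) applies otherwise.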

[2] = target: T2, OR1F12P (Homo sapiens) (UniProt Q8NHA8)
T2 sequence (whole entry): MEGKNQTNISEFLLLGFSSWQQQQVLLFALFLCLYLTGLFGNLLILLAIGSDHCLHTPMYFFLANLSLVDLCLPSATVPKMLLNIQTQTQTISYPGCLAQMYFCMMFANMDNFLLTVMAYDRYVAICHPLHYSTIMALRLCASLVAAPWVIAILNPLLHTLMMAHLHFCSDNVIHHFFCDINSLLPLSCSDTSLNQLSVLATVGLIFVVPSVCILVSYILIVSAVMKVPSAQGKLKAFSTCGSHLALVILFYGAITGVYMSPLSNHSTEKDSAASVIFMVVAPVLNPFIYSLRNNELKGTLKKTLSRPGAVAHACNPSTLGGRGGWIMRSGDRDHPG
How it was run: as §1

[3] = target: T3, OR1I1 (Homo sapiens) (UniProt O60431)
T3 sequence (whole entry): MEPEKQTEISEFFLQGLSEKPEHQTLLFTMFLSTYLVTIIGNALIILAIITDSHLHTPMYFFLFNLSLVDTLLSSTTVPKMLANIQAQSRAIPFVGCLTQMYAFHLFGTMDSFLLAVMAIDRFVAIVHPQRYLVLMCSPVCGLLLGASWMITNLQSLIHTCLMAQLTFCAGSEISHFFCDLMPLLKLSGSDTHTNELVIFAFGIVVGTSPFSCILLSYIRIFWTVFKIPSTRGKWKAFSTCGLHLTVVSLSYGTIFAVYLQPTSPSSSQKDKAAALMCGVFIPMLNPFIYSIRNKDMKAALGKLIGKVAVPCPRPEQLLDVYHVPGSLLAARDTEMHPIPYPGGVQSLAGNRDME
How it was run: as §1

[4] = target: T4, OR1J1 (Homo sapiens) (UniProt Q8NGS3)
T4 sequence (whole entry): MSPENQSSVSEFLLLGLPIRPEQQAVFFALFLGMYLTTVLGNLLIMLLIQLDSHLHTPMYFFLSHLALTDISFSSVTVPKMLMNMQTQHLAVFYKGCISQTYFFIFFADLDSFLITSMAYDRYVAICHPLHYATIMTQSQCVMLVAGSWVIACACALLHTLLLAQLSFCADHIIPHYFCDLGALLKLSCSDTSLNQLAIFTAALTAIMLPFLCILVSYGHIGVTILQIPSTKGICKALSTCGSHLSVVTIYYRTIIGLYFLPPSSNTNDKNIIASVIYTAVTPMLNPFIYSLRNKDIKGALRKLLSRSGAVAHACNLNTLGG
How it was run: as §1

[5] = target: T5, OR1K1 (Homo sapiens) (UniProt Q8NGR3)
T5 sequence (whole entry): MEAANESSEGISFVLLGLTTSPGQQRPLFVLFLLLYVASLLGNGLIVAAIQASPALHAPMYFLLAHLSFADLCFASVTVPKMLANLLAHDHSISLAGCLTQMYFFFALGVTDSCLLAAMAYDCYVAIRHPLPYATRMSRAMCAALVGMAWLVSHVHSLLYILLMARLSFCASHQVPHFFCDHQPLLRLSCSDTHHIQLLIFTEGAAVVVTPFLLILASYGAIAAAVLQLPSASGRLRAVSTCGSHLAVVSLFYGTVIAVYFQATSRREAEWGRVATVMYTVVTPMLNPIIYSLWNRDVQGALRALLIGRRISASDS
How it was run: as §1

[6] = target: T6, OR1L1 (Homo sapiens) (UniProt Q8NH94)
T6 sequence (whole entry): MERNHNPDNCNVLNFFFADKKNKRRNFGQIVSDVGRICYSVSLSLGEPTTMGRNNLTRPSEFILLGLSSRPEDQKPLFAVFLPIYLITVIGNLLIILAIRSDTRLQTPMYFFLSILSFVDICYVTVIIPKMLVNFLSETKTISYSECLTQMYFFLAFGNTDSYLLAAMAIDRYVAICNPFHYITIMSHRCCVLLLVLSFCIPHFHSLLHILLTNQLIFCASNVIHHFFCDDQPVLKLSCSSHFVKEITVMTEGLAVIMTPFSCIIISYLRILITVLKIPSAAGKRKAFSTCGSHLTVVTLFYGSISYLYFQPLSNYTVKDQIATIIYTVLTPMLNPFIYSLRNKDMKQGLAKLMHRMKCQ
How it was run: as §1

[7] = target: T7, OR1L3 (Homo sapiens) (UniProt Q8NH93)
T7 sequence (whole entry): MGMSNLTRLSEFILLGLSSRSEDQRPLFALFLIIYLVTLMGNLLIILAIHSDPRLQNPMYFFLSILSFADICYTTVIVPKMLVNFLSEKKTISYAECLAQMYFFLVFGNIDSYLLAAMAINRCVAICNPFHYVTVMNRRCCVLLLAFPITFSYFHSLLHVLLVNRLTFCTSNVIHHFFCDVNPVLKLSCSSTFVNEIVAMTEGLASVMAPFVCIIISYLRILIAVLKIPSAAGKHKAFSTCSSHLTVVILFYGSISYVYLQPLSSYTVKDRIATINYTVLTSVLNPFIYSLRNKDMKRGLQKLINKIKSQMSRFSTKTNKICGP
How it was run: as §1

[8] = target: T8, OR1L4 (Homo sapiens) (UniProt Q8NGR5)
T8 sequence (whole entry): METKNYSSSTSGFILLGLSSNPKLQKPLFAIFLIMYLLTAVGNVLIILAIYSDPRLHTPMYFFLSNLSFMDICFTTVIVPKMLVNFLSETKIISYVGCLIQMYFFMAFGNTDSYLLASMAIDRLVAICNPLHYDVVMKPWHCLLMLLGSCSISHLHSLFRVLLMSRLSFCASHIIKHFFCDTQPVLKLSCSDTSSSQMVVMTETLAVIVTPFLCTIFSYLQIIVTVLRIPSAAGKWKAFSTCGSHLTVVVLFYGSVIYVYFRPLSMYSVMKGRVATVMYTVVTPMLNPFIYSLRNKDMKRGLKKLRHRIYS
How it was run: as §1

[9] = target: T9, OR1L6 (Homo sapiens) (UniProt Q8NGR2)
T9 sequence (whole entry): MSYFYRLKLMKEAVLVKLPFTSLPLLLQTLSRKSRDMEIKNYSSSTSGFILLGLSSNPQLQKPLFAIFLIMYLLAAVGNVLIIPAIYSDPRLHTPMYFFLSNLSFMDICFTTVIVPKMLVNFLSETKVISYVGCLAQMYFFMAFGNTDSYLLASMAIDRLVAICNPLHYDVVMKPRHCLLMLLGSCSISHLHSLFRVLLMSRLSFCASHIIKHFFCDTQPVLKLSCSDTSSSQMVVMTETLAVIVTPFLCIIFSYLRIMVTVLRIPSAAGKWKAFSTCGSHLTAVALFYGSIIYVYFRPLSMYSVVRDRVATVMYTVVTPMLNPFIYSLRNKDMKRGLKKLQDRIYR
How it was run: as §1

[10] = target: T10, OR1L8 (Homo sapiens) (UniProt Q8NGR8)
T10 sequence (whole entry): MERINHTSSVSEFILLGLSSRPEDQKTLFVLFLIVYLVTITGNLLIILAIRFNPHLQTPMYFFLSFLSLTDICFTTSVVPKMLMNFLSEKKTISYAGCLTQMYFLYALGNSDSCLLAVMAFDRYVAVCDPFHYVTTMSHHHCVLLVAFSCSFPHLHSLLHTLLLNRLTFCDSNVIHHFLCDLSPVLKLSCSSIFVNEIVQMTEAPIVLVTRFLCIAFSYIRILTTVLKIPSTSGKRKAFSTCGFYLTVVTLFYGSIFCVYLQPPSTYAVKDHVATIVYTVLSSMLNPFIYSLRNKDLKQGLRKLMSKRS
How it was run: as §1

[11] = target: T11, OR1M1 (Homo sapiens) (UniProt Q8NGA1)
T11 sequence (whole entry): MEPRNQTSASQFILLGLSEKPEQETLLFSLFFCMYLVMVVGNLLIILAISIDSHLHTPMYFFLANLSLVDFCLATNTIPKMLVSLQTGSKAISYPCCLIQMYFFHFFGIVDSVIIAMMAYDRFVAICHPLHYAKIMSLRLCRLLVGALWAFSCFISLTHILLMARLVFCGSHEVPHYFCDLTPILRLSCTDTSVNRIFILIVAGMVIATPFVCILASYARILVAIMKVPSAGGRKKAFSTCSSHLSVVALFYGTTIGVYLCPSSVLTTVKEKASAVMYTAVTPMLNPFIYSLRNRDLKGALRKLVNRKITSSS
How it was run: as §1

[12] = target: T12, OR1N1 (Homo sapiens) (UniProt Q8NGS0)
T12 sequence (whole entry): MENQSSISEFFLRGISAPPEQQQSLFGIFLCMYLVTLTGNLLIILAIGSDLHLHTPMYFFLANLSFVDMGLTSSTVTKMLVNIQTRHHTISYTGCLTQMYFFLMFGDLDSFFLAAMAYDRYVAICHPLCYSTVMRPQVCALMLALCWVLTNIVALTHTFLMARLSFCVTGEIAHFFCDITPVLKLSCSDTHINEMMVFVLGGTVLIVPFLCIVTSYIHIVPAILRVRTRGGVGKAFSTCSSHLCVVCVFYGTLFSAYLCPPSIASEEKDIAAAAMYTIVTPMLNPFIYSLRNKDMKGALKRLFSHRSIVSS
How it was run: as §1

Measured: odorant receptor agonist call

CCCCCC(=O)CC
inactive: [1]

CC1CCCCCCCCCCCCC(=O)C1 (centres undefined)
inactive: [2] | [1] | [3] | [4] | [5] | [6] | [7] | [8] | [9] | [10] | [11] | [12]

CCCCCCCCCC(=O)OCC
active: [1]
